These results are taken from ChEMBL document CHEMBL1240478, “Inhibitors of human neutrophil elastase based on a highly functionalized N-amino-4-imidazolidinone scaffold” (Eur J Med Chem, 2010).

In assay [1] the target is T1, Neutrophil elastase (Homo sapiens) (UniProt P08246).
T1 sequence (whole entry): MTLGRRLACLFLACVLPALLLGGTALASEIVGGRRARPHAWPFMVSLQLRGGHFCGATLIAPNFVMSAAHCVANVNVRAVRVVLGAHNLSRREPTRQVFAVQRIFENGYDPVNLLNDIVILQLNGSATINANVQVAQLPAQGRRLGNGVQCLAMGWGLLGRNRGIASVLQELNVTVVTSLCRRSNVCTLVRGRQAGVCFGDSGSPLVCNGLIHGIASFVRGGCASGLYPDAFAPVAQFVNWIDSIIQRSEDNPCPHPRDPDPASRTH
The experiment in a line: Inhibition of human neutrophil elastase at 3.5 mM after 30 mins assessed as p-nitroaniline release. The method, boiled down:
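HNE (7.0 μM stock) preincubated 30 min at 25 °C with inhibitor in DMSO at inhibitor/enzyme ratio 500, in 0.1 M HEPES/0.5 M NaCl pH 7.25. Methoxysuccinyl-Ala-Ala-Pro-Val p-nitroanilide then added, and p-nitroaniline release followed at 410 nm for 2 min. DMSO-only control. Remaining activity = (v/v0)×100, mean of duplicate or triplicate runs.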

In assay [2] the target is Myeloblastin (proteinase 3) (Homo sapiens) (UniProt P24158). Put plainly: Inhibition of human neutrophil proteinase 3 at 1.73 mM.
Sequence of Myeloblastin (proteinase 3) (Homo sapiens) (P24158 whole entry, looked up): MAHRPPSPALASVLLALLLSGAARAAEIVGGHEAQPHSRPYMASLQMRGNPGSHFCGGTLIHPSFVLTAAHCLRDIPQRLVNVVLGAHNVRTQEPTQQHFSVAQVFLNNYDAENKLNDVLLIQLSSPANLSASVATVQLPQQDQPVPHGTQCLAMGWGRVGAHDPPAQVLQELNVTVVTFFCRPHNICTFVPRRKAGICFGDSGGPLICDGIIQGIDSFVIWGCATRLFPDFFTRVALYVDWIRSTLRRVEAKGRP
Assay [3] deals with T2, Neutrophil elastase (Homo sapiens, UniProt P08246).
T2 sequence (P08246 whole entry): T1 sequence (whole entry)
Put plainly: Reversible competitive inhibition of human neutrophil elastase by Dixon plot analysis.

The structures appear in SMILES notation. Activity calls are given as the source filed them. No cut-off for these calls is given here.

The term inhibition denotes the relative decrease from the control value, in per cent. `O=C(O)CCC(=O)NN1CNC(Cc2ccccc2)C1=O` (stereo not given): the inhibition in assay [1] and in assay [2] was 0% each time.
For orientation: Ki means a dissociation constant, usually derived from enzyme kinetics or from competition with a known ligand. A low value points to higher affinity. With `CC(C)C[C@@H]1C(=O)N(NC(=O)[C@@H](Cc2ccccc2)NC(=O)OCc2ccccc2)CN1Cc1ccccc1` (racemic), the inhibition result in assay [2] was “inactive”. In assay [3], this compound yielded a Ki of 7.34 µM.
As for `CC(C)CC1C(=O)N(N(S(C)(=O)=O)S(C)(=O)=O)CN1Cc1ccccc1` (racemic), the inhibition in assay [1] and in assay [2] was 0% each time.
Consider `CC(C)CC1C(=O)N(NC(=O)CCC(=O)O)CN1Cc1ccccc1` (racemic), for which the inhibition in assay [1] and in assay [2] was 0% in each case.
For the compound `CC(C)CC1C(=O)N(NC(=O)CCc2ccccc2)CN1Cc1ccccc1` (racemic), the inhibition in assay [1] and in assay [2] was 0% in each case.
As to `CC(C)CC1C(=O)N(NC(=O)NCCc2ccccc2)CN1Cc1ccccc1` (racemic), the inhibition in assay [1] and in assay [2] was 0% each time.
Turning to `CC(C)CC1C(=O)N(NC(=O)c2ccccc2C(=O)O)CN1Cc1ccccc1` (racemic), the inhibition in assay [1] and in assay [2] was 0% throughout.
Turning to `CCOC(=O)CNC(=O)NN1CN(Cc2ccccc2)C(CC(C)C)C1=O` (racemic), the inhibition in assay [1] and in assay [2] was 0% throughout.
In the case of `CCOC(=O)CNC(=O)NN1CN(Cc2ccccc2)C(Cc2ccccc2)C1=O` (racemic), the inhibition in assay [1] and in assay [2] was 0% each time.
With `Cc1ccc(S(=O)(=O)N(N2CN(Cc3ccccc3)C(CC(C)C)C2=O)S(=O)(=O)c2ccc(C)cc2)cc1` (racemic), the inhibition in assay [1] and in assay [2] was 0% throughout.
On to `O=C(NCCc1ccccc1)NN1CN(Cc2ccccc2)C(Cc2ccccc2)C1=O` (racemic), for which the inhibition in assay [1] and in assay [2] was 0% each time.
Take `O=C(NCCc1ccccc1)NN1CNC(Cc2ccccc2)C1=O` (racemic): the inhibition in assay [1] and in assay [2] was 0% each time.
On to `O=C(NN1CN(Cc2ccccc2)C(Cc2ccccc2)C1=O)C1CC(=O)N(Cc2ccc(F)cc2)C1` (racemic), for which the inhibition in assay [1] and in assay [2] was 0% throughout.
Consider `O=C(NN1CN(Cc2ccccc2)C(Cc2ccccc2)C1=O)C1CC(=O)N(Cc2ccccc2)C1` (racemic), for which the inhibition in assay [1] and in assay [2] was 0% in each case.
On to `O=C(NN1CN(Cc2ccccc2)C(Cc2ccccc2)C1=O)C1CC(=O)N(Cc2ccco2)C1` (racemic), for which the inhibition in assay [1] and in assay [2] was 0% throughout.
Consider `O=C(NN1CNC(Cc2ccccc2)C1=O)C1CC(=O)N(Cc2ccc(F)cc2)C1` (racemic), for which the inhibition in assay [1] and in assay [2] was 0% in each case.
For `O=C(NN1CNC(Cc2ccccc2)C1=O)C1CC(=O)N(Cc2ccccc2)C1` (racemic), the inhibition in assay [1] and in assay [2] was 0% each time.
Turning to `O=C(O)CCC(=O)NN1CN(Cc2ccccc2)C(Cc2ccccc2)C1=O` (racemic), the inhibition in assay [1] and in assay [2] was 0% in each case.
Consider `O=C(O)c1ccccc1C(=O)NN1CN(Cc2ccccc2)C(Cc2ccccc2)C1=O` (racemic), for which the inhibition in assay [1] and in assay [2] was 0% in each case.
For the compound `O=C(O)c1ccccc1C(=O)NN1CNC(Cc2ccccc2)C1=O` (racemic), the inhibition in assay [1] and in assay [2] was 0% each time.
